Measured values of several laboratories.
Each line is one published result; the experiments were not run side by side.
Target: Eukaryotic elongation factor 2 kinase (EEF2K, Homo sapiens, UniProt O00418)

Compound	test	system	setting	quantity	result
CN1CC(Oc2cnc(C#N)cc2-c2ccn3nc(NC(=O)C4CC4)cc3c2)C1	enzyme activity, inhibitor		1 µM	inhibition	9%
COc1cc2ncnc(Nc3ccc(Oc4ccccc4)cc3C)c2cc1OC	enzyme activity, inhibitor		1 µM	inhibition	2%
CC(C)(C)c1nc(-c2cccc(NS(=O)(=O)c3c(F)cccc3F)c2F)c(-c2ccnc(N)n2)s1	enzyme activity, inhibitor, radiometric		1 µM	remaining activity	93%
Cn1c2c(Cl)c(Cl)ccc2c2cc[nH]c(=O)c21	thermal stability, DSF		10 µM	ΔTm	-0.3 °C
CN(c1ncccc1CNc1nc(Nc2ccc3c(c2)CC(=O)N3)ncc1C(F)(F)F)S(C)(=O)=O	enzyme activity, inhibitor		1 µM	inhibition	0%
CC(C)c1ccc(NC(=O)c2cccs2)c(-c2nc3ccccc3[nH]c2=O)c1	enzyme activity, inhibitor		1 µM	activity vs control	113%
CNc1cc(Oc2cc(C(=O)Nc3cc(N4CCN(C)CC4)cc(C(F)(F)F)c3)ccc2C)ncn1	target engagement in cells, inhibitor, chemoproteomics	Huh-7	1 µM	inhibition	-99.1%
N#CC1c2c([nH]c3c(Cl)c(Cl)ccc23)C(=O)NC12CCCCC2 (racemic)	thermal stability, DSF		10 µM	ΔTm	-0.1 °C
CC/C(=N\NC(=O)NCc1cccc(O)c1)c1ccc(O)c(C)c1O	enzyme activity, inhibitor		0.1 µM	inhibition	1.1%
Oc1cccc(-c2nc(N3CCOCC3)c3oc4ncccc4c3n2)c1	enzyme activity, inhibitor		10 µM	remaining activity	99%
Cn1c2c(c3ccc(Cl)c(Cl)c31)C(C#N)C1(CCNCC1)NC2=O (racemic)	thermal stability, DSF		10 µM	ΔTm	0 °C
CCN1CCN(Cc2ccc(NC(=O)c3ccc(C)c(Oc4ccnc5[nH]ccc45)c3)cc2C(F)(F)F)CC1	target engagement in cells, inhibitor, chemoproteomics	A-375	0.5 µM	inhibition	0.084%
Cn1c2c(c3ccc(Cl)c(Cl)c31)C(C#N)C1(CCCC1)NC2=O (stereo not drawn)	thermal stability, DSF		10 µM	ΔTm	0 °C
FC(F)(F)Oc1cccc(-c2cnc3ccc(-c4ccncc4)nn23)c1	enzyme activity, inhibitor, radiometric		1 µM	activity vs control	99%
COc1cc(Nc2cnc(C#N)c(O[C@H](C)CN(C)C)n2)ncc1-c1cnn(C)c1	enzyme activity, inhibitor, radiometric		1 µM	remaining activity	94%
CCCS(=O)(=O)Nc1ccc(F)c(C(=O)c2c[nH]c3ncc(-c4ccc(Cl)cc4)cc23)c1F	enzyme activity, inhibitor		1 µM	inhibition	< 10%
CN1CCC2(CC1)NC(=O)c1c(c3ccc(Cl)c(Cl)c3n1C)C2C#N (racemic)	thermal stability, DSF		10 µM	ΔTm	-0.1 °C
COc1cc2nccc(Oc3ccc(NC(=O)c4c5n(n(-c6ccc(F)cc6)c4=O)CCCC5)cc3)c2cc1OC	enzyme activity, inhibitor		0.1 µM	inhibition	8%
CCN(CC)CCNC(=O)c1c(C)[nH]c(/C=C2\C(=O)Nc3ccc(F)cc32)c1C	enzyme activity, inhibitor		0.3 µM	inhibition	-15%
Cc1cnc(NC2CCOCC2)nc1-n1cnc(C(=O)NC(CN)c2cc(F)cc(Cl)c2)c1 (stereo not drawn)	enzyme activity, inhibitor, radiometric		1 µM	remaining activity	108%
CNC(=O)c1cc(Oc2ccc(NC(=O)Nc3ccc(Cl)c(C(F)(F)F)c3)cc2)ccn1	enzyme activity, inhibitor		0.3 µM	inhibition	-6%
COc1cc(Cl)c(C(=O)N[C@@H](CN[C@H]2CC[C@@H](N)CC2)Cc2ccc(C#N)cc2)cc1-c1ccc(CN[C@H](C)c2ccc(C)cc2)o1	enzyme activity, inhibitor		1 µM	remaining activity	80%
CC(C)(C)C(=O)c1sc(NC2CCCCC2)nc1N	enzyme activity, inhibitor		10 µM	remaining activity	111%
Cc1ccc(Nc2nccc(N(C)c3ccc4c(C)n(C)nc4c3)n2)cc1S(N)(=O)=O	enzyme activity, inhibitor		0.3 µM	inhibition	-7%
